Assay results from ChEMBL document CHEMBL4402598, “Design and Synthesis of Bitopic 2-Phenylcyclopropylmethylamine (PCPMA) Derivatives as Selective Dopamine D3 Receptor Ligands” (J Med Chem, 2020).

Assays:
[1] = Cmax in ICR mouse at 10 mg/kg, po by LC-MS/MS analysis; type: ADME, organism-based; parameters: dose 10 mg/kg, route oral; conditions: in vivo
In short: (§1)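 Male ICR mice (6-8 weeks, ~25 g) dosed with compound dissolved in saline, 5 mg/kg iv or 10 mg/kg po, nine animals per group. Samples stored at -80 °C; drug quantified by LC-MS/MS.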

D(1A) dopamine receptor = D(1A) dopamine receptor (Homo sapiens, UniProt P21728); test: Displacement of [3H]-SCH23390 from recombinant human D1 receptor transiently expressed in HEKT cell membranes measured after 90 mins by microbeta scintillation counting method
Sequence of D(1A) dopamine receptor (P21728 whole entry): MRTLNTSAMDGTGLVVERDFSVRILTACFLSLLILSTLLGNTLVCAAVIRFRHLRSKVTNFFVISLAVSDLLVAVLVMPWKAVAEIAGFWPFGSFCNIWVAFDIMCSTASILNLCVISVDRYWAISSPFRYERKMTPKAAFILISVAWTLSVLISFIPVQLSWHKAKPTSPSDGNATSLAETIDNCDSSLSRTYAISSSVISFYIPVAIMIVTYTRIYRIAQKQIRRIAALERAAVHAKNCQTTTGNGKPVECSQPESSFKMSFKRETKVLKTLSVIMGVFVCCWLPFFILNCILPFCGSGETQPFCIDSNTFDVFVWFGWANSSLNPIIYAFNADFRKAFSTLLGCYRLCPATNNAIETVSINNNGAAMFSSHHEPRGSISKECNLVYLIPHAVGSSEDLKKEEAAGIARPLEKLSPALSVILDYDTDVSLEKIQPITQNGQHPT

D(2) dopamine receptor = D(2) dopamine receptor (Homo sapiens, UniProt P14416); test: Displacement of [3H]-N-methylspiperone from recombinant human D2 receptor stably expressed in fibroblast cell membranes measured after 90 mins by microbeta scintillation counting method
Sequence of D(2) dopamine receptor (P14416 whole entry): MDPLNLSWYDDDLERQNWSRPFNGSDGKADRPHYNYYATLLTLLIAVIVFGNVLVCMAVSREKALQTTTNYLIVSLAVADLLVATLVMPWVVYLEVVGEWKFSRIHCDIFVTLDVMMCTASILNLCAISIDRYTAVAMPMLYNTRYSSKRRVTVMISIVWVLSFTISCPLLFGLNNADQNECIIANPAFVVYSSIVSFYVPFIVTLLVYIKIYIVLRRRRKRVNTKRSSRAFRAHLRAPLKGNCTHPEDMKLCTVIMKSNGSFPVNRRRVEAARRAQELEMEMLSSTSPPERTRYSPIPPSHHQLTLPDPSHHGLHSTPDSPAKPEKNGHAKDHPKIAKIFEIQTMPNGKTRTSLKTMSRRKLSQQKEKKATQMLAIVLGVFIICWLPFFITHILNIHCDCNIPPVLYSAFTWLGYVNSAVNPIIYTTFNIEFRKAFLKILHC

D(4) dopamine receptor = target: T1, D(4) dopamine receptor (Homo sapiens, UniProt P21917); test: Displacement of [3H]-N-methylspiperone from recombinant human D4 receptor stably expressed in HEK cell membranes measured after 90 mins by microbeta scintillation counting method
T1 sequence (P21917 whole entry): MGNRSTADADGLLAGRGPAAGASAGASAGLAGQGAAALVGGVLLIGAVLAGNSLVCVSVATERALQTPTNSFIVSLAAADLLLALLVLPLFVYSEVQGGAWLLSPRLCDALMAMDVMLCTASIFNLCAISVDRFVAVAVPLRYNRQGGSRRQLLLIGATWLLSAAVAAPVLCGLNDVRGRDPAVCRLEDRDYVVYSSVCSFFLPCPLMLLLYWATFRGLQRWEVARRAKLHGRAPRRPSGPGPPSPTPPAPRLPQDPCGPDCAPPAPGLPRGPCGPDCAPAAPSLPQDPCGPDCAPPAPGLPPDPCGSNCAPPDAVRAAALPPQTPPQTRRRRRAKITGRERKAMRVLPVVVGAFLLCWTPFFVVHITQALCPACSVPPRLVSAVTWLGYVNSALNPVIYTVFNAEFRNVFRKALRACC

D(1B) dopamine receptor = D(1B) dopamine receptor (Homo sapiens, UniProt P21918); test: Displacement of [3H]-SCH23390 from recombinant human D5 receptor transiently expressed in HEKT cell membranes measured after 90 mins by microbeta scintillation counting method
Sequence of D(1B) dopamine receptor (P21918 whole entry): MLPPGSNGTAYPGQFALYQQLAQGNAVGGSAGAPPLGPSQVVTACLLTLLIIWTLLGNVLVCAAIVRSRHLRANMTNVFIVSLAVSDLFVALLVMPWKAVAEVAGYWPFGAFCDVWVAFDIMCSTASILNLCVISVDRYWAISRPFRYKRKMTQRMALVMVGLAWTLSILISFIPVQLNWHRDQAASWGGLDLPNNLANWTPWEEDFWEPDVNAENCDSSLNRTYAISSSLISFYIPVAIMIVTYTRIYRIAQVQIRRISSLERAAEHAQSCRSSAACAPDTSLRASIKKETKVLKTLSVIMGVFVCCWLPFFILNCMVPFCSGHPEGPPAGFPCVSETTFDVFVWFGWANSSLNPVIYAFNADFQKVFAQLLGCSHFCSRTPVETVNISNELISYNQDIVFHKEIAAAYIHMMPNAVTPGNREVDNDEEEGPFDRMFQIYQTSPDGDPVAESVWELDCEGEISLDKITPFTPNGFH

[2] = target: T2, 5-hydroxytryptamine receptor 2C (Homo sapiens, UniProt P28335); test: Displacement of [3H]-Mesulergine from recombinant human 5HT2C receptor expressed in HEKT cell membranes measured after 90 mins by microbeta scintillation counting method
T2 sequence (P28335 whole entry): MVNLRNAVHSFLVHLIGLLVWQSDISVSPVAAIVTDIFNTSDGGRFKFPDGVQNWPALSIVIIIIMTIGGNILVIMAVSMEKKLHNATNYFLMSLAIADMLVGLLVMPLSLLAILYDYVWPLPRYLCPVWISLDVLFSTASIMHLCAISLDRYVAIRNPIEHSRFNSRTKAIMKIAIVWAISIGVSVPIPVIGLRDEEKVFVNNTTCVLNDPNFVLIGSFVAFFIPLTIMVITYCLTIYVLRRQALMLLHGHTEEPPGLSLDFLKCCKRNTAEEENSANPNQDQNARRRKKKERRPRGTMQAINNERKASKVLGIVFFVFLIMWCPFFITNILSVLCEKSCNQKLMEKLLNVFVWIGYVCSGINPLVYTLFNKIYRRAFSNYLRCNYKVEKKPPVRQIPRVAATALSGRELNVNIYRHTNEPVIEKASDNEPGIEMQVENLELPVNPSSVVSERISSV

[3] = target: T2, 5-hydroxytryptamine receptor 2C; test: Antagonist activity at human 5HT2C receptor stably expressed in HEK293 cells co-expressing Gq assessed as inhibition of 5-HT-induced calcium mobilization preincubated for 15 mins followed by 5-HT addition and measured at 1 sec interval for 60 secs by Fluo-4 calcium dye based FLIPR assay; type: functional, cell-based
In short: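 5-HT2C stably transfected HEK293 cells, loaded with Fluo-4 Direct (HBSS, 20 mM HEPES pH 7.4, 2.5 mM probenecid; 50 min 37 °C, 10 min room temperature). Test compound added, then 5-HT (final 1 nM) 15 min later.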

[4] = target: 5-hydroxytryptamine receptor 2A (Homo sapiens, UniProt P28223); test: Agonist activity at 5HT2A receptor (unknown origin) expressed in HEK293 cells co-expressing Gq assessed as induction of calcium mobilization measured at 1 sec interval for 60 secs by Fluo-4 calcium dye based FLIPR assay; type: cell-based; conditions: hek293, 1 min
Sequence of 5-hydroxytryptamine receptor 2A (P28223 whole entry): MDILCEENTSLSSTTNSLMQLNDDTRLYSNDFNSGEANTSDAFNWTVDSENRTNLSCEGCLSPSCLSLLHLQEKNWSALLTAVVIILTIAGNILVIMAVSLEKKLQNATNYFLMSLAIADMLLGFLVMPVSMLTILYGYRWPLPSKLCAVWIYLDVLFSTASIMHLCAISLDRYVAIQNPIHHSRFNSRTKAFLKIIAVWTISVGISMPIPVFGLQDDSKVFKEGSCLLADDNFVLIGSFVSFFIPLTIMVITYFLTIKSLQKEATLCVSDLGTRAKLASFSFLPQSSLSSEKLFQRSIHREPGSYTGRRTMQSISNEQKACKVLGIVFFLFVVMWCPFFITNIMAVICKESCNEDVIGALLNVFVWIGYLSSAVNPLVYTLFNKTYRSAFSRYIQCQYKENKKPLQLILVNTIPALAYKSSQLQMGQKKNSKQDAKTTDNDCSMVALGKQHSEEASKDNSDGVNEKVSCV

[5] = target: 5-hydroxytryptamine receptor 2B (Homo sapiens, UniProt P41595); test: Agonist activity at 5HT2B receptor (unknown origin) expressed in HEK293 cells co-expressing Gq assessed as induction of calcium mobilization measured at 1 sec interval for 60 secs by Fluo-4 calcium dye based FLIPR assay; type: cell-based; conditions: hek293, 1 min
Sequence of 5-hydroxytryptamine receptor 2B (P41595 whole entry): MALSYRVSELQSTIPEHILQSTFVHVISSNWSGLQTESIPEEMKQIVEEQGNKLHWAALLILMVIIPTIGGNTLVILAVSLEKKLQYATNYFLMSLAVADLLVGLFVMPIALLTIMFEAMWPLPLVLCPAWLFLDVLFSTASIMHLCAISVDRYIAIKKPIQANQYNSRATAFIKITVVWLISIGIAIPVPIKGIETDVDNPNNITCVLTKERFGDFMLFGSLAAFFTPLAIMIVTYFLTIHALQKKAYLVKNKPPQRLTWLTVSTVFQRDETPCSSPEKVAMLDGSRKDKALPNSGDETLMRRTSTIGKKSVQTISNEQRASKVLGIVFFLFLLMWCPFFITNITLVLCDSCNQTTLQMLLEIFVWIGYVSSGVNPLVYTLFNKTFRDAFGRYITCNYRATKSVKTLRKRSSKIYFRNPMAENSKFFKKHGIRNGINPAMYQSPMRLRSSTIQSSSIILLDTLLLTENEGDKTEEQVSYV

[6] = Half life in ICR mouse at 5 mg/kg, iv by LC-MS/MS analysis; type: ADME, organism-based; conditions: in vivo; in short: as §1
[7] = AUC (0 to t) in ICR mouse at 5 mg/kg, iv by LC-MS/MS analysis; type: ADME, organism-based; conditions: in vivo; in short: as §1
[8] = Clearance in ICR mouse at 5 mg/kg, iv by LC-MS/MS analysis; type: ADME, organism-based; conditions: in vivo; in short: as §1
[9] = MRT in ICR mouse at 5 mg/kg, iv by LC-MS/MS analysis; type: ADME, organism-based; conditions: in vivo; in short: as §1
[10] = Volume of distribution at steady state in ICR mouse at 5 mg/kg, iv by LC-MS/MS analysis; type: ADME, organism-based; conditions: in vivo, read-out: Vdss; in short: as §1
[11] = Drug level in ICR mouse brain at 5 mg/kg, iv measured after 0.5 hrs by LC-MS/MS analysis; type: ADME, organism-based
In short: (§2)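 Male ICR mice (6-8 weeks, ~25 g) received compound in saline, 5 mg/kg iv or 10 mg/kg po. Brains collected at 0.5 and 2.0 h, saline-washed, weighed, homogenized in cold 50% methanol (1 g:3 mL). Plasma prepared from orbital blood. Samples held at -80 °C; LC-MS/MS quantitation. Brain/plasma ratio calculated from the two concentrations.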

[12] = Drug level in ICR mouse plasma at 5 mg/kg, iv measured after 0.5 hrs by LC-MS/MS analysis; type: ADME, organism-based; in short: as §2
[13] = Ratio of drug level in ICR mouse brain to plasma at 5 mg/kg, iv measured after 0.5 hrs by LC-MS/MS analysis; type: ADME, organism-based; conditions: read-out: BPR; in short: as §2
[14] = Drug level in ICR mouse brain at 5 mg/kg, iv measured after 2 hrs by LC-MS/MS analysis; type: ADME, organism-based; in short: as §2
[15] = Drug level in ICR mouse plasma at 5 mg/kg, iv measured after 2 hrs by LC-MS/MS analysis; type: ADME, organism-based; in short: as §2
[16] = Ratio of drug level in ICR mouse brain to plasma at 5 mg/kg, iv measured after 2 hrs by LC-MS/MS analysis; type: ADME, organism-based; conditions: read-out: BPR; in short: as §2
[17] = Tmax in ICR mouse at 10 mg/kg, po by LC-MS/MS analysis; type: ADME, organism-based; conditions: in vivo; in short: as §1
[18] = Half life in ICR mouse at 10 mg/kg, po by LC-MS/MS analysis; type: ADME, organism-based; conditions: in vivo; in short: as §1
[19] = AUC (0 to t) in ICR mouse at 10 mg/kg, po by LC-MS/MS analysis; type: ADME, organism-based; conditions: in vivo; in short: as §1
[20] = MRT in ICR mouse at 10 mg/kg, po by LC-MS/MS analysis; type: ADME, organism-based; conditions: in vivo; in short: as §1
[21] = Oral bioavailability in ICR mouse at 10 mg/kg by LC-MS/MS analysis; type: ADME, organism-based; conditions: in vivo; in short: as §1
[22] = Drug level in ICR mouse brain at 10 mg/kg, po measured after 0.5 hrs by LC-MS/MS analysis; type: ADME, organism-based; in short: as §2
[23] = Drug level in ICR mouse plasma at 10 mg/kg, po measured after 0.5 hrs by LC-MS/MS analysis; type: ADME, organism-based; in short: as §2
[24] = Ratio of drug level in ICR mouse brain to plasma at 10 mg/kg, po measured after 0.5 hrs by LC-MS/MS analysis; type: ADME, organism-based; conditions: read-out: BPR; in short: as §2
[25] = Drug level in ICR mouse brain at 10 mg/kg, po measured after 2 hrs by LC-MS/MS analysis; type: ADME, organism-based; in short: as §2
[26] = Drug level in ICR mouse plasma at 10 mg/kg, po measured after 2 hrs by LC-MS/MS analysis; type: ADME, organism-based; in short: as §2
[27] = Ratio of drug level in ICR mouse brain to plasma at 10 mg/kg, po measured after 2 hrs by LC-MS/MS analysis; type: ADME, organism-based; conditions: read-out: BPR; in short: as §2
[28] = target: T2, 5-hydroxytryptamine receptor 2C; test: Agonist activity at human 5HT2C receptor stably expressed in HEK293 cells co-expressing Gq assessed as induction of calcium mobilization measured at 1 sec interval for 60 secs by Fluo-4 calcium dye based FLIPR assay; type: functional, cell-based
In short: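 HEK293 cells stably expressing 5-HT2C, plated overnight in DMEM with 1% dialyzed FBS (15,000 cells/well), loaded with Fluo-4 Direct in HBSS/20 mM HEPES pH 7.4/2.5 mM probenecid for 50 min at 37 °C, then 10 min at room temperature. FLIPR read 1/s for 2 min; 10 s baseline subtracted from peak within 60 s; fold of basal. Mean of ≥3 experiments.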

Cmax [1] [ng/mL]	Ki (D(1A) dopamine receptor) [nM]	Ki (D(2) dopamine receptor) [nM]	Ki (D(4) dopamine receptor) [nM]	Ki (D(1B) dopamine receptor) [nM]	Ki [2] [nM]	IC50 [3] [nM]	Activity [4]	Activity [5]	half-life [6] [h]	AUC(0-t) [7] [ng·h/mL]	clearance [8] [mL/min/kg]	MRT [9] [h]	Vd [10] [L/kg]	concentration at 0.5 h [11] [ng/mL]	concentration at 0.5 h [12] [ng/mL]	Kp at 0.5 h [13]	concentration at 2 h [14] [ng/mL]	concentration at 2 h [15] [ng/mL]	Kp at 2 h [16]	SMILES	further results
63.9	1380	537	1050	> 5000	513	> 30000	Active	Not Active	3.12	629	117	3.4	23.8	833	215	3.88	543	94.8	5.72	CCCN(CCCCNC(=O)c1cc2ccccc2[nH]1)C[C@@H]1C[C@H]1c1cccc(Cl)c1Cl.Cl	Tmax [17]: 1 h; half-life [18]: 4.11 h; AUC(0-t) [19]: 428 ng·h/mL; MRT [20]: 6 h; bioavailability [21]: 34.1%; concentration at 0.5 h [22]: 51.3 ng/mL; concentration at 0.5 h [23]: 35.5 ng/mL; Kp at 0.5 h [24]: 1.45; concentration at 2 h [25]: 160 ng/mL; concentration at 2 h [26]: 67.7 ng/mL; Kp at 2 h [27]: 2.36
118	1350	–	676	> 5000	417	10100	Active	Not Active	0.576	976	84.8	0.808	4.11	980	511	1.92	227	118	1.93	CCCN(CCCCNC(=O)c1ccc(-c2ccccn2)cc1)C[C@@H]1C[C@H]1c1cccc(Cl)c1Cl.Cl	Tmax [17]: 0.5 h; half-life [18]: 2.12 h; AUC(0-t) [19]: 254 ng·h/mL; MRT [20]: 2.77 h; bioavailability [21]: 13%; concentration at 0.5 h [22]: 26.7 ng/mL; concentration at 0.5 h [23]: 118 ng/mL; Kp at 0.5 h [24]: 0.23; concentration at 2 h [25]: 9.1 ng/mL; concentration at 2 h [26]: 44.1 ng/mL; Kp at 2 h [27]: 0.207
–	1120	992	676	> 5000	61.7	–	Active	Not Active	–	–	–	–	–	–	–	–	–	–	–	CCCN(CCCCNC(=O)c1cc2ccccc2[nH]1)C[C@H]1C[C@@H]1c1cccc(Cl)c1Cl.Cl	EC50 [28]: 2550 nM
37.3	1290	676	813	> 5000	427	16100	Active	Not Active	1.51	616	134	2.58	20.8	3420	270	12.7	913	82.6	11.1	CCCN(CCCCNC(=O)c1ccc2ccccc2c1)C[C@@H]1C[C@H]1c1cccc(Cl)c1Cl.Cl	Tmax [17]: 0.25 h; half-life [18]: 2.08 h; AUC(0-t) [19]: 81.1 ng·h/mL; MRT [20]: 2.59 h; bioavailability [21]: 6.6%; concentration at 0.5 h [22]: 23.2 ng/mL; concentration at 0.5 h [23]: 28.4 ng/mL; Kp at 0.5 h [24]: 0.82; concentration at 2 h [25]: 23.2 ng/mL; concentration at 2 h [26]: 16.4 ng/mL; Kp at 2 h [27]: 1.61
